Experimental data published in the EternaBench riboswitch data.

Tested on: MS2 coat protein
Test: apparent Kd, MS2 coat protein; higher = weaker binding; RNA-MaP array; FMN 200 µM where present
Summary of the method: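 Two titrations, one without ligand and one with constant ligand, were run with SNAP-549-labelled MS2 coat protein from 0.7 or 1.5 nM, doubling to 3 µM. The targets were designs transcribed by stalled E. coli RNA polymerase on Illumina sequencing-chip clusters, in 100 mM Tris-HCl pH 7.5, 80 mM KCl, 4 mM MgCl2, BSA, DTT, yeast tRNA and Tween-20. The apparent Kd is the median of filtered per-cluster binding-curve fits, with green signal normalised to red-channel RNA signal and control-cluster median Fmax.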

[1] = designed as: OFF switch for flavin mononucleotide, no ligand
[2] = ligand present: flavin mononucleotide, designed as: OFF switch for flavin mononucleotide
[3] = designed as: ON switch for flavin mononucleotide, no ligand
[4] = ligand present: flavin mononucleotide, designed as: ON switch for flavin mononucleotide

Sequence	apparent Kd [1] [nM]	apparent Kd [2] [nM]	apparent Kd [3] [nM]	apparent Kd [4] [nM]
AAACUGUGAGGAUAUGGUGAGUAGUGCCUGAGCGCUGCUCACCAGAAGGCACAUGAGGAUCACCCAUGUAUAAA	25.5	74.7	–	–
CGGAACAUGAGGAUCACCCAUGUAGCUACUUAAAGGUGCUACAGAAGGGACAUUGCGCGUCAUGGUCAGGAUAUGUAGGGCUGA	–	–	379	108
UAUAUUAUUAUAGGAUAUGGAUAUGAUGCAUAUCCAGAAGGGUGAUUAUAAUAUAAUCUAUACAUGAGGAUCACCCAUGUUUAU	–	–	216	78.5
AAUUAUAGGUAGAAGGUACUGUAUUAUGUGUUGUAAGGAUAUACUAUAUUAUUAGUUCUCAAGUUACAUGAGGAUCACCCAUGU	–	–	10.3	8.02
UUAUUAUAUGUAGGAUAUGCAUAUUAUUAUUGUGCAGAAGGACAUGAGGAUCACCCAUGUAUAUUAUUAUUAUAUAUUAUAUGU	25.7	30.2	–	–
GAGAAGAGGGAAGGAUAUACAUGAGGAUCACCCAUGUAGAUAGGUAUAAUAGGUUGUUGUAGUAUGUAGAAGGUCCGGUUUGUU	18.9	22.5	–	–
GAGUUACAUGAGGAUCACCCAUGUUGUUGUGGAUAAGGAUAUAUGGUAGGAAGAGGAAUGAUAGAAGGUAUUAGGG	–	–	46.2	40
UCCGUGGCAUCUCGCGCAUGUCCACAUGAGGAUCACCCAUGUCAGGAUAUACGGAAUGUCGUUCCGUAGAAGGGACAAGGGCUG	178	69.7	–	–
AAUGUGUGUCGAGGAUAUAUUAUAUGACAACAAACACAUACAUGAGGAUCACCCAUGUCCCAUGUAUAGAAGGCGAUGUGUGUG	–	–	130	174
GUGGUCAGACAUGAGGAUCACCCAUGUGGAAUAAAUAAGGGUUAGGAUAUGCAAUAUAGGAUAUAGCAGAAGGGAUGGUUGGUG	–	–	128	173
CACCGUUAACUAGGAUAUAGUACAUGAGGAUCACCCAUGUAAUAAAUGAGAAUUUCGGAUGUAUGCUAGAAGGAGUAAAUCGGC	62.8	64.4	–	–
UUAUUAUUUAUAGGAUAUUGAUGUUUGCUAGUACAAGAAGGAUAAACAUGAGGAUCACCCAUGUAGUUUAAGGUUAGUUUGUUU	–	–	38.1	39.4
UGAUAGGACAGAGGAUAUACGAAAGGCGAUCCAUACAUGAGGAUCACCCAUGUAGAAGGCUGUCCUAUCUAAGUCGGAAACGAC	84.9	16.9	–	–
UAUGUAUUCGUAGGAUAUCCGUUAAAACCGUGUGGAGAAGGACGAACAUGAGGAUCACCCAUGUAUCAUGGUGUAGACAAUUUU	170	460	–	–
GCACGGUAAGUGAGGAUAUACCUCUGGAUACAGAGGUAGAAGGCACAUGAGGAUCACCCAUGUUCCUGCCGUGC	17.2	92.9	–	–
UGCUAAUUGUAGAAGGGUGACAUGAGGAUCACCCAUGUGCACGCGCGAUUUACGGCGCGCGUGCCACAGGAUAUACAGUUGAGU	–	–	58.1	34.6
AAUAUGCAAGGAUAUACAACGUAGCUACGACGGAACGGGCUACAUGAGGAUCACCCAUGUAGAAGGUGCUACGC	15.2	16.7	–	–
CAUUCCAGGUAGAAGGGAUUACUACAUGAGGAUCACCCAUGUCGAUUGGUCAGGAUAUGCCUGUCACGACGCGUGAUGCUAAAA	–	–	382	187
AAGUAUAAGGGCAUUAAACAUGAGGAUCACCCAUGUACAAUAGAGGAUAUGCAUUUUGGUUUAGAGUAGAAGGUUAGAGAAAAU	28.2	33.5	–	–
GGUUGUCAUCGUCAUCCUUUCGGUACAUGAGGAUCACCCAUGUAGGAUAUGCUGCGCUCGGUGUGGCAGAAGGGCGUGUGUGUU	23.8	40.3	–	–
UUGGACGUCGUAGGAUAUGUAGGAUAUUCCUACAUGAGGAUCACCCAUGUUGACAUGGAAGAAGGACAGAACGACGAUGUCCAU	–	–	172	6.07
GCAGAGCCUGACAUGAGGAUCACCCAUGUUAGAUUGUUAUGUCAGGAUAUUGUCUAGCAACUAGACAAGAAGGGAUGCUCUGCG	–	–	341	27.8
UAACAAAUUGUCAGGAUAUCAUUCCCGGCCCAGAGUGAGAAGGGACAUGAGGAUCACCCAUGUAUGAUUCUCAC	16.1	15.3	–	–
CUACUCAUGUAAGGAUAUGCAGCCGAAACGGCUGCAGAAGGUACUAUAAUACAUGAGGAUCACCCAUGUAAAAUAAAUAAAGUU	–	–	33.8	14.7
UGUCGGAGCAGAGGAUAUACAUGAGGAUCACCCAUGUAAAUGGAAGAAGACUGGAAACAGUCAAUGUAGAAGGCUGCUCCGACA	125	694	–	–
CUUUAGUGAGGAUAUGUGGCUUCGAUCGUGAGAUCGAGGCUACAGAAGGCACAUGAGGAUCACCCAUGUUCCUG	15.7	48.5	–	–
UGGUACUAGGGAGGAUAUGGGAAGAUACAUGAGGAUCACCCAUGUUUAAGAAUGCCGAGAGGAAACUAGAAGGCCCUAGUACCU	–	–	279	13.8
AUAAUUUAAGUGAGGAUAUACCUAUGGAAACAUAGGUAGAAGGCACAUGAGGAUCACCCAUGUUUUUACACAAA	17.8	37.9	–	–

Sequence	apparent Kd [1] [nM]	apparent Kd [2] [nM]	apparent Kd [3] [nM]	apparent Kd [4] [nM]
GAGUGACAUGAGGAUCACCCAUGUGAGGAUAUCGGACGGACCAAAUUAACAUCCGCCGCGAGAAGGCACAUCGG	78.7	24.5	–	–
UUGAAGUCAUCAGGAUAUAGUAUAAAAGACAUAUAUUUUUUCAAACAUGAGGAUCACCCAUGUCGCUAGAAGGGAUUAUAGAUU	47.3	41.3	–	–
GCUGUCGCAUGAGGAUAUGGUCAGGUUUCCUGACCAGAAGGCAUGUCGAUAGACAUGAGGAUCACCCAUGUAGUAAAGACAGCA	–	–	855	66.1
GCUGUAAAUGAGAAGGCGAUCAUGAAACAUGAUCGAGGAUAUCAUGUUUACAUGAGGAUCACCCAUGUAUGGGUAUAUUGCAGC	–	–	618	19.6
UAGGUCAUCUGAGGAUAUCGAACUCAAAGGCUACGAGAAGGCAGACUGACAUGAGGAUCACCCAUGUACCGGGAAGAUGCCUCC	14.6	130	–	–
CGCGAACAGGCUAACAUGAGGAUCACCCAUGUGGACUCAUGGUAGGAUAUCGGGAAGGAGGAAACCGAGAAGGGCCGGUGAGCA	–	–	218	38.9
UGGAACAUGGGAGGAUAUGGGAUGAUAACAUGAGGAUCACCCAUGUUAAAGAUGCCGAGAGGCAACUAGAAGGCCCAUGUUCCU	–	–	368	60.5
GGACCGCGUAGAAUUAGCGGCCGGCAGGAUAUGACAUGAGGAUCACCCAUGUGAACUCCAUUGGGUCAGAAGGGCCACGACACA	20.6	96.4	–	–
AUUCCCAACCAGAAGGACAUGAGGAUCACCCAUGUAGGAUAUGGGUGGGUGACCCGAACUUGGACGACAUCACAAUUCUCACAC	–	–	55.6	9.49
GAUCGACAUGAGGAUCACCCAUGUCAGGAUAUCGUCACUGGAGCUUCGGCUCCAGUGACGAGAAGGGACAUAAU	31.9	44.6	–	–
AGACGGAGCUGAGGAUAUUACAUGAGGAUCACCCAUGUAAGUCUCCAGGAAACUGGAGACAAAUGUAAGAAGGCAGCUCCGUCA	19.3	29.5	–	–
AGAAAACAUGAGGAUCACCCAUGUGAGGAUAUCGAUGUCCAAGGCCGGGUGCGGGACUCGAGAAGGCACUUGGG	75.5	38.7	–	–
ACUUAUAGAGGAUAUACAGAAUAUUACAUGAGGAUCACCCAUGUUCUUCAAUGUAUAUUUGUAGAAGGCUAAGGAA	50.6	249	–	–
CAAUUUAUGUCAGGAUAUACAAUACAAUGAUUAGUAGAAGGGAUUAAUACAUGAGGAUCACCCAUGUCAUGUGUCAUCGUAACC	22.3	17.4	–	–
UAAAGCGUAGAUAAUUAUGUUACAUGAGGAUCACCCAUGUCAUAGGAUAUGCAGUGGAAUACACUGCAGAAGGAUGAAUCGCAG	24.9	33.3	–	–
CGGGUAUAUCGAGGAUAUAAGUCUAGGACAUGAGGAUCACCCAUGUAUGUCUUAGAAGGCGAUAUACCCAGCCUGUUACAGGCA	–	–	31	6.37
GCCUCAUAGUAGAAGGGACUUUUACAGUAAUGUUUUUAGUGUAAAUAACAUGAGGAUCACCCAUGUCAGGAUAUACUAAGAGGC	5.82	6.35	–	–
AAGGUGUUAGGAUAUCGGAGUUUGAGGCAGACGGGAAUUUUCGAGAAGGAACAUGAGGAUCACCCAUGUAGUAU	24.1	24.8	–	–
CAGAAGUCAGGAUAUGCAUGGCGGGACUUGCGUCGUGGCGUGCAGAAGGGACAUGAGGAUCACCCAUGUGGAGU	173	251	–	–
AGGAAGUUAGGAUAUGCUGCUCGUCACUUGCGUGAUGAGUAGCAGAAGGAACAUGAGGAUCACCCAUGUAAAAA	27.7	22.2	–	–
AUGGUGACGUAGAAGGGUGACAUGAGGAUCACCCAUGUGCCGAUAUUUUUCGAAAUAUGUCGGCCACAGGAUAUACGUGCCAUC	–	–	68.7	136
UAUAUAUAGUAAGGAUAUGUAUAUACUUUAUAAACAGAAGGUACUGACAUGAGGAUCACCCAUGUUUUAGUGUGGGCAUGUAGA	75.9	102	–	–
UCAUACGUUGAGGAUAUGUCAGUUAGUAUAUUUACAGAAGGCGAUACAUGAGGAUCACCCAUGUUUAUGGGCAU	219	298	–	–
UUUGAGUUCCGAGGCCGCGAGUUCACAGAAGGCAUUAUUACAUGAGGAUCACCCAUGUGGGUACAUGAGGAUAUGUGAUAUGCG	–	–	20.8	6.55
CGCUAUUAUGUAGGAUAUACAUUUUUUAUGUAUGUAGAAGGACAUGAGGAUCACCCAUGUAAAUUAAUUUUAAUUAUCUUAGCG	16.4	13.3	–	–
CCACCUCCUGAGGAUAUUGCAUCACCCGACUGAUAAGAAGGCAGAACAUGAGGAUCACCCAUGUGGGUACUCAC	84	87.1	–	–
CUUCUCAGAGUCAGGAUAUAGUCGAAAGGGCUAGACUAGAAGGGACAUGAGGAUCACCCAUGUAAAAUAUCAAA	19.2	29.8	–	–
